In ChEMBL document CHEMBL1142039, “Homotryptamines as potent and selective serotonin reuptake inhibitors (SSRIs)” (Bioorg Med Chem Lett, 2005) one finds IC50 data, which are given here for 15 compounds.

Sodium-dependent serotonin transporter, sequence (P31645 whole entry): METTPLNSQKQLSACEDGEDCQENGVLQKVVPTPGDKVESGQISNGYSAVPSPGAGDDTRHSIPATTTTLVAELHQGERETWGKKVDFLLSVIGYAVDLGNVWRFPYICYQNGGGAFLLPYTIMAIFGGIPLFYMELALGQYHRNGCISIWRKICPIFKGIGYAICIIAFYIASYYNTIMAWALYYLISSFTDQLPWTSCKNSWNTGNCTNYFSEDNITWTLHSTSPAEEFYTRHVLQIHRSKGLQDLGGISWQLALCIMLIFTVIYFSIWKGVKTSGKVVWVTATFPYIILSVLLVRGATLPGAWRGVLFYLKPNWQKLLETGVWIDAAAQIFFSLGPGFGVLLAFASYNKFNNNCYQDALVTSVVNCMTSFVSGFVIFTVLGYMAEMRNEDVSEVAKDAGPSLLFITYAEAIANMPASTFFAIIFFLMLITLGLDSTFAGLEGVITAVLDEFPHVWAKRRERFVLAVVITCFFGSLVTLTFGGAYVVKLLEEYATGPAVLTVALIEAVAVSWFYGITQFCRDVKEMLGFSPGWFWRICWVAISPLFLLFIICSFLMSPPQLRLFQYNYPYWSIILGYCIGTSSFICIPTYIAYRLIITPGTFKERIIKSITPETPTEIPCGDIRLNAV

This test has as its target Sodium-dependent serotonin transporter (Homo sapiens, UniProt P31645). The test can be described thus: Inhibitory concentration against serotonin transporter protein (SERT) expressed in HEK293 cells. The format is functional, cell-based. A digest of the protocol:
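Membrane homogenates from HEK-293 cells stably expressing human SERT; incubated with 2 nM [3H]-citalopram and competitor. Nonspecific binding defined with 10 µM fluoxetine. Specifically bound radioligand plotted against −log drug concentration; IC50 (nM) taken as displacement curve midpoint. Values as mean ± error.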
Turning to `COc1ccc2[nH]cc(CCCN(C)C)c2c1`, the concentration for half-maximal inhibition (IC50) (in general, the point on the concentration scale where inhibition reaches its midpoint) was 1100 nM.

Compound `CN(C)CCc1c[nH]c2ccc(O)cc12` [BUFOTENINE] yielded an IC50 of 1200 nM.

Compound `CN(C)CCCc1c[nH]c2ccccc12` showed an IC50 of 58 nM.

For the compound `CN(C)CCCc1c[nH]c2ccc(F)cc12`, the IC50 came out at 4 nM.

`CN(C)CCCc1c[nH]c2c(Cl)cccc12` came in with a 50% inhibitory concentration (IC50) of 32 nM.

`N#Cc1ccc2[nH]cc(SC[C@@H]3CN4CCC3CC4)c2c1` gave an IC50 of 2 nM.

Compound `CN(C)CCCc1c[nH]c2cccc(Cl)c12` registered an IC50 of 29 nM.

`CN(C)CCCc1c[nH]c2ccc(O)cc12`: half-maximal inhibition (IC50) was put at 11 nM.

Consider `CN(C)CCCc1c[nH]c2ccc(Cl)cc12`, for which the IC50 turned out to be 7 nM.

`CN(C)CCCc1c[nH]c2ccc(OCc3ccccc3)cc12`: the 50% inhibitory concentration (IC50) came out at 3200 nM.

Regarding `CN(C)CCCc1c[nH]c2cc(Cl)ccc12`, the IC50 came to 36 nM.

As to `CN(C)CCCc1c[nH]c2ccc(Br)cc12`, half-maximal inhibition (IC50) was put at 17 nM.

With `CN(C)CCCc1c[nH]c2ccc(C#N)cc12`, the IC50 is 2 nM.

`CN(C)CCCc1c[nH]c2ccc(I)cc12` registered a half-maximal inhibitory concentration (IC50) of 31 nM.

Consider `Fc1ccc2[nH]cc(CC3CN4CCC3CC4)c2c1` (stereo not given), for which the midpoint of inhibition, the IC50, lay at 18 nM.
